Data published in ChEMBL document CHEMBL2146434, “Synthesis and biological evaluation of new amino acid and dipeptide derivatives of neocryptolepine as anticancer agents” (J Med Chem, 2012).

tested on: KB; test: Cytotoxicity against human KB cells after 72 hrs by SRB assay; assay type: functional, cell-based; conditions: not given

Structure (SMILES)	IC50
Cc1c2c3cc(NC(=O)[C@@H]4CCCN4)ccc3nc-2n(C)c2ccccc12.Cl.Cl	420 nM

tested on: Lewis lung carcinoma cell line; test: Antineoplastic activity against mouse LLC cells xenografted in C57BL/6 mouse assessed as tumor growth inhibition at 30 mg/kg/day, ip administered on day 9 to day 12 of tumor implantation measured on day 21; assay type: functional; conditions: route intraperitoneal, read-out: TGI
Method in brief: (§1)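 Mice bore Lewis lung carcinoma (LLC) inoculated subcutaneously and received test agents intraperitoneally at 15–50 mg kg⁻¹ day⁻¹ from day 9 or day 10. A single 100 mg/kg cyclophosphamide dose was the cytostatic control. Tumor growth was followed as the group median, and TGI% was calculated from medians versus untreated controls. Significance was tested by nonparametric Kruskal–Wallis multiple comparison, p < 0.05.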

Structure (SMILES)	inhibition in vivo at 30 mg/kg/day
Cc1c2c3cc(NC(=O)[C@@H]4CCCN4)ccc3nc-2n(C)c2ccccc12.Cl.Cl	37.9%

tested on: Lewis lung carcinoma cell line; test: Antineoplastic activity against mouse LLC cells xenografted in C57BL/6 mouse assessed as tumor growth inhibition at 30 mg/kg/day, ip administered on day 9 to day 12 of tumor implantation measured on day 11; assay type: functional; conditions: route intraperitoneal, read-out: TGI; method in brief: as §1

Structure (SMILES)	inhibition in vivo at 30 mg/kg/day
Cc1c2c3cc(NC(=O)[C@@H]4CCCN4)ccc3nc-2n(C)c2ccccc12.Cl.Cl	61.2%

tested on: Lewis lung carcinoma cell line; test: Antineoplastic activity against mouse LLC cells xenografted in C57BL/6 mouse assessed as tumor growth inhibition at 15 mg/kg/day, ip administered on day 9 to day 13 of tumor implantation measured on day 23; assay type: functional; conditions: route intraperitoneal, read-out: TGI; method in brief: as §1

Structure (SMILES)	inhibition in vivo at 15 mg/kg/day
Cc1c2c3cc(NC(=O)[C@@H]4CCCN4)ccc3nc-2n(C)c2ccccc12.Cl.Cl	24.6%

tested on: Lewis lung carcinoma cell line; test: Antineoplastic activity against mouse LLC cells xenografted in C57BL/6 mouse assessed as tumor growth inhibition at 30 mg/kg/day, ip administered on day 9 to day 12 of tumor implantation measured on day 23; assay type: functional; conditions: route intraperitoneal, read-out: TGI; method in brief: as §1

Structure (SMILES)	inhibition in vivo at 30 mg/kg/day
Cc1c2c3cc(NC(=O)[C@@H]4CCCN4)ccc3nc-2n(C)c2ccccc12.Cl.Cl	41.1%

tested on: Lewis lung carcinoma cell line; test: Antineoplastic activity against mouse LLC cells xenografted in C57BL/6 mouse assessed as tumor growth inhibition at 15 mg/kg/day, ip administered on day 9 to day 13 of tumor implantation measured on day 14; assay type: functional; conditions: route intraperitoneal, read-out: TGI; method in brief: as §1

Structure (SMILES)	inhibition in vivo at 15 mg/kg/day
Cc1c2c3cc(NC(=O)[C@@H]4CCCN4)ccc3nc-2n(C)c2ccccc12.Cl.Cl	42.6%

tested on: MCF7; test: Cytotoxicity against human MCF7 cells after 72 hrs by SRB assay; assay type: functional, cell-based; conditions: MCF7, 72 h
Method in brief: (§2)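 IC50 is the compound concentration giving 50% inhibition of cell proliferation. It was determined on normal mouse BALB/3T3 fibroblasts and on human A549, MCF-7 and LoVo cancer lines, with doxorubicin hydrochloride and DiMIQ as reference compounds.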

Structure (SMILES)	IC50
Cc1c2c3cc(NC(=O)[C@@H]4CCCN4)ccc3nc-2n(C)c2ccccc12.Cl.Cl	820 nM

tested on: Lewis lung carcinoma cell line; test: Antineoplastic activity against mouse LLC cells xenografted in C57BL/6 mouse assessed as tumor growth inhibition at 30 mg/kg/day, ip administered on day 9 to day 12 of tumor implantation measured on day 18; assay type: functional; conditions: route intraperitoneal, read-out: TGI; method in brief: as §1

Structure (SMILES)	inhibition in vivo at 30 mg/kg/day
Cc1c2c3cc(NC(=O)[C@@H]4CCCN4)ccc3nc-2n(C)c2ccccc12.Cl.Cl	50%

tested on: Lewis lung carcinoma cell line; test: Antineoplastic activity against mouse LLC cells xenografted in C57BL/6 mouse assessed as tumor growth inhibition at 15 mg/kg/day, ip administered on day 9 to day 13 of tumor implantation measured on day 16; assay type: functional; conditions: route intraperitoneal, read-out: TGI; method in brief: as §1

Structure (SMILES)	inhibition in vivo at 15 mg/kg/day
Cc1c2c3cc(NC(=O)[C@@H]4CCCN4)ccc3nc-2n(C)c2ccccc12.Cl.Cl	47.7%

tested on: Mus musculus; test: Toxicity in C57BL/6 mouse xenografted with mouse LLC cells at 15 mg/kg/day, ip administered on day 9 to day 13 of tumor implantation; assay type: organism-based; set-up: route intraperitoneal; conditions: in vivo
Method in brief: (§3)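 Mouse Lewis lung carcinoma (LLC) cells inoculated sc into mice. Daily dosing from day 9: 15 mg kg⁻¹ day⁻¹ through day 13 or 30 mg kg⁻¹ day⁻¹ through day 12; 25 or 50 mg kg⁻¹ day⁻¹ through day 13. Route is given as ip in tables and text but sc in figure legends. Body weight monitored for loss alongside tumor growth. Single 100 mg/kg cyclophosphamide dose as cytostatic control.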

Structure (SMILES)	Activity
Cc1c2c3cc(NC(=O)[C@@H]4CCCN4)ccc3nc-2n(C)c2ccccc12.Cl.Cl	Toxic

tested on: not listed separately; test: Octanol-water partition coefficient, log P of the compound in PBS buffer at pH 7.4 by spectrophotometric analysis; assay type: physicochemical; conditions: not given
Method in brief: (§4)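 Octanol–water partitioning, with log P defined as log(C_octanol/C_water). Compound in the aqueous phase was measured spectrophotometrically, and octanol content was obtained by subtracting the supernatant concentration from the total. Values are the mean of two independent experiments, each run in triplicate.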

Structure (SMILES)	logD
Cc1c2c3cc(NC(=O)[C@@H]4CCCN4)ccc3nc-2n(C)c2ccccc12.Cl.Cl	1.4

tested on: Lewis lung carcinoma cell line; test: Antineoplastic activity against mouse LLC cells xenografted in C57BL/6 mouse assessed as tumor growth inhibition at 15 mg/kg/day, ip administered on day 9 to day 13 of tumor implantation measured on day 18; assay type: functional; conditions: route intraperitoneal, read-out: TGI; method in brief: as §1

Structure (SMILES)	inhibition in vivo at 15 mg/kg/day
Cc1c2c3cc(NC(=O)[C@@H]4CCCN4)ccc3nc-2n(C)c2ccccc12.Cl.Cl	8.38%

tested on: Mus musculus; test: Toxicity in C57BL/6 mouse xenografted with mouse LLC cells assessed as body weight loss at 15 mg/kg/day, sc administered on day 9 to day 13 of tumor implantation; assay type: organism-based; set-up: route subcutaneous; conditions: in vivo
Method in brief: (§5)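 Body weight was tracked in C57BL/6 mice bearing subcutaneously inoculated LLC during therapy given daily from day 9 to day 13. A single 100 mg/kg dose of cyclophosphamide served as the cytostatic control group.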

Structure (SMILES)	Activity
Cc1c2c3cc(NC(=O)[C@@H]4CCCN4)ccc3nc-2n(C)c2ccccc12.Cl.Cl	<= 15%

tested on: Mus musculus; test: Toxicity in C57BL/6 mouse xenografted with mouse LLC cells assessed as body weight loss at 30 mg/kg/day, ip administered on day 9 to day 12 of tumor implantation; assay type: organism-based; set-up: route intraperitoneal; conditions: in vivo; method in brief: as §3

Structure (SMILES)	Activity
Cc1c2c3cc(NC(=O)[C@@H]4CCCN4)ccc3nc-2n(C)c2ccccc12.Cl.Cl	<= 15%

tested on: Mus musculus; test: Toxicity in C57BL/6 mouse xenografted with mouse LLC cells assessed as body weight loss at 50 mg/kg/day, sc administered on day 9 to day 13 of tumor implantation; assay type: organism-based; set-up: route subcutaneous; conditions: in vivo; method in brief: as §3

Structure (SMILES)	Activity
Cc1c2c3cc(NC(=O)[C@@H]4CCCN4)ccc3nc-2n(C)c2ccccc12.Cl.Cl	<= 15%

tested on: A549; test: Cytotoxicity against human A549 cells after 72 hrs by SRB assay; assay type: functional, cell-based; conditions: A549, 72 h; method in brief: as §2

Structure (SMILES)	IC50
Cc1c2c3cc(NC(=O)[C@@H]4CCCN4)ccc3nc-2n(C)c2ccccc12.Cl.Cl	480 nM

tested on: not listed separately; test: Solubility of the compound in water; assay type: physicochemical; conditions: buffer

Structure (SMILES)	solubility
Cc1c2c3cc(NC(=O)[C@@H]4CCCN4)ccc3nc-2n(C)c2ccccc12.Cl.Cl	soluble

tested on: Lewis lung carcinoma cell line; test: Antineoplastic activity against mouse LLC cells xenografted in C57BL/6 mouse assessed as tumor growth inhibition at 30 mg/kg/day, ip administered on day 9 to day 12 of tumor implantation measured on day 16; assay type: functional; conditions: route intraperitoneal, read-out: TGI; method in brief: as §1

Structure (SMILES)	inhibition in vivo at 30 mg/kg/day
Cc1c2c3cc(NC(=O)[C@@H]4CCCN4)ccc3nc-2n(C)c2ccccc12.Cl.Cl	75.8%

tested on: LoVo; test: Cytotoxicity against human LoVo cells after 72 hrs by SRB assay; assay type: functional, cell-based; conditions: not given; method in brief: as §2

Structure (SMILES)	IC50
Cc1c2c3cc(NC(=O)[C@@H]4CCCN4)ccc3nc-2n(C)c2ccccc12.Cl.Cl	810 nM

tested on: not listed separately; test: Ratio of IC50 for compound to ratio of IC50 for DiMIQ for BALB mouse 3T3 cells; assay type: cell-based; conditions: read-out: Ratio IC50

Structure (SMILES)	selectivity ratio
Cc1c2c3cc(NC(=O)[C@@H]4CCCN4)ccc3nc-2n(C)c2ccccc12.Cl.Cl	5

tested on: not listed separately; test: Dissociation constant, pKa of the compound in PBS buffer at 5 uM at pH 2 to 10 by UV-spectrophotometric analysis; assay type: physicochemical; conditions: not given
Method in brief: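 UV spectrophotometric titration at a final compound concentration of 5 μM. At this concentration the absorbance–concentration relationship stayed linear. pKa was read from spectral changes across pH.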

Structure (SMILES)	pKa at 5 µM
Cc1c2c3cc(NC(=O)[C@@H]4CCCN4)ccc3nc-2n(C)c2ccccc12.Cl.Cl	7.2

tested on: Lewis lung carcinoma cell line; test: Antineoplastic activity against mouse LLC cells xenografted in C57BL/6 mouse assessed as tumor growth inhibition at 30 mg/kg/day, ip administered on day 9 to day 12 of tumor implantation measured on day 14; assay type: functional; conditions: route intraperitoneal, read-out: TGI; method in brief: as §1

Structure (SMILES)	inhibition in vivo at 30 mg/kg/day
Cc1c2c3cc(NC(=O)[C@@H]4CCCN4)ccc3nc-2n(C)c2ccccc12.Cl.Cl	74%

tested on: Mus musculus; test: Toxicity in C57BL/6 mouse xenografted with mouse LLC cells at 30 mg/kg/day, ip administered on day 9 to day 12 of tumor implantation; assay type: organism-based; set-up: route intraperitoneal; conditions: in vivo; method in brief: as §3

Structure (SMILES)	Activity
Cc1c2c3cc(NC(=O)[C@@H]4CCCN4)ccc3nc-2n(C)c2ccccc12.Cl.Cl	Toxic

tested on: Mus musculus; test: Toxicity in C57BL/6 mouse xenografted with mouse LLC cells assessed as body weight loss at 30 mg/kg/day, sc administered on day 9 to day 12 of tumor implantation; assay type: organism-based; set-up: route subcutaneous; conditions: in vivo; method in brief: as §3

Structure (SMILES)	Activity
Cc1c2c3cc(NC(=O)[C@@H]4CCCN4)ccc3nc-2n(C)c2ccccc12.Cl.Cl	<= 15%

tested on: Lewis lung carcinoma cell line; test: Antineoplastic activity against mouse LLC cells xenografted in C57BL/6 mouse assessed as tumor growth inhibition at 15 mg/kg/day, ip administered on day 9 to day 13 of tumor implantation measured on day 21; assay type: functional; conditions: route intraperitoneal, read-out: TGI; method in brief: as §1

Structure (SMILES)	inhibition in vivo at 15 mg/kg/day
Cc1c2c3cc(NC(=O)[C@@H]4CCCN4)ccc3nc-2n(C)c2ccccc12.Cl.Cl	0%

tested on: Mus musculus; test: Toxicity in C57BL/6 mouse xenografted with mouse LLC cells assessed as body weight loss at 15 mg/kg/day, ip administered on day 9 to day 13 of tumor implantation; assay type: organism-based; set-up: route intraperitoneal; conditions: in vivo; method in brief: as §5

Structure (SMILES)	Activity
Cc1c2c3cc(NC(=O)[C@@H]4CCCN4)ccc3nc-2n(C)c2ccccc12.Cl.Cl	<= 15%

tested on: not listed separately; test: Octanol-water partition coefficient, log P of the compound in citric buffer at pH 2.5 by spectrophotometric analysis; assay type: physicochemical; conditions: not given; method in brief: as §4

Structure (SMILES)	logP
Cc1c2c3cc(NC(=O)[C@@H]4CCCN4)ccc3nc-2n(C)c2ccccc12.Cl.Cl	-1.9

tested on: Lewis lung carcinoma cell line; test: Antineoplastic activity against mouse LLC cells xenografted in C57BL/6 mouse assessed as tumor growth inhibition at 15 mg/kg/day, ip administered on day 9 to day 13 of tumor implantation measured on day 11; assay type: functional; conditions: route intraperitoneal, read-out: TGI; method in brief: as §1

Structure (SMILES)	inhibition in vivo at 15 mg/kg/day
Cc1c2c3cc(NC(=O)[C@@H]4CCCN4)ccc3nc-2n(C)c2ccccc12.Cl.Cl	42%
